Test results: ChEMBL document CHEMBL3769385 (J Med Chem, 2016)
Calls of active or inactive are those of the source.

Key:
[1] = target: 5-hydroxytryptamine receptor 2B (Homo sapiens, UniProt P41595); experiment: Agonist activity at recombinant human 5HT2B receptor expressed in Flp-In-293 cells assessed as calcium flux at 10 uM by FLIPR assay relative to 5-HT; type: functional, cell-based
[2] = system: Mus musculus; experiment: Cognitive enhancing effect in NR1-KD mouse hypoglutamatergic model of schizophrenia assessed as reduction in duration of object exploration during training at 0.5 to 1 mg/kg, ip administered for 30 mins measured for 3 days relative to wild type mouse; type: functional, organism-based
How it was run: (§1)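 Three daily 5-min trials: empty-chamber acclimation, two identical objects, then 24 h later one familiar plus one novel object (long-term memory). Sessions video-recorded; time spent investigating objects scored at training and testing.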

[3] = system: Mus musculus; experiment: Suppression of AMPH-stimulated hyperlocomotion in C57BL/6J mouse assessed as reduction in distance travelled in open field at 2 mg/kg, ip administered for 15 mins followed by AMPH challenge measured after 105 mins; type: functional, organism-based
How it was run: (§2)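 Mice, n = 7–10/treatment, injected with vehicle or 2–30 mg/kg and placed in an open field monitored by infrared beams. After 15 min baseline, they were given vehicle or 3 mg/kg d-amphetamine and recorded for a further 105 min. Distance travelled was taken in 5-min bins or as a cumulative value over 15 min baseline plus 75 min post-amphetamine.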

[4] = system: Mus musculus; experiment: Increase in AMPH-disrupted 4 to 12 dB prepulse inhibition in C57BL/6J mouse at 2 mg/kg administered for 10 mins followed by AMPH challenge; type: functional, organism-based
How it was run: (§3)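 Adult male C57BL/6 mice, n = 8–11/group, given vehicle or 0.5–4 mg/kg, then vehicle or 3 mg/kg amphetamine 10 min later. After 10 min acclimation in a startle chamber, 42 trials were run: 18 pulse-only (120 dB), 18 prepulse-pulse (4, 8, 12 dB prepulses) and 6 null. Peak startle (arbitrary units) was taken within 65 ms of pulse onset.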

[5] = system: Mus musculus; experiment: Suppression of AMPH-stimulated hyperlocomotion in C57BL/6J mouse assessed as reduction in distance travelled in open field at 5 to 30 mg/kg, ip administered for 15 mins followed by AMPH challenge measured after 105 mins; type: functional, organism-based; how it was run: as §2
[6] = system: Mus musculus; experiment: Attenuation of novel object recognition memory in wild type mouse assessed as decrease in preference for novel object at 1 mg/kg, ip administered for 30 mins measured for 3 days; type: functional, organism-based; how it was run: as §1
[7] = system: Mus musculus; experiment: Reduction in 120 dB acoustic stimulus-induced pulse-only response in C57BL/6J mouse at 0.5 to 2 mg/kg dose followed by AMPH challenge; type: functional, organism-based; how it was run: as §3
[8] = system: Mus musculus; experiment: Restoration of AMPH-disrupted 4 to 12 dB prepulse inhibition in C57BL/6J mouse at 0.5 to 1 mg/kg, ip administered for 10 mins followed by AMPH challenge; type: functional, organism-based; how it was run: as §3
[9] = system: Mus musculus; experiment: Increase in AMPH-disrupted 4 to 12 dB prepulse inhibition in C57BL/6J mouse at 4 mg/kg, ip administered for 10 mins followed by AMPH challenge; type: functional, organism-based; how it was run: as §3
[10] = system: Mus musculus; experiment: Effect on 120 dB acoustic stimulus-induced pulse-only response in C57BL/6J mouse at 4 mg/kg, ip administered for 10 mins; type: functional, organism-based; how it was run: as §3
[11] = system: Mus musculus; experiment: Cognitive enhancing effect in NR1-KD mouse hypoglutamatergic model of schizophrenia at 0.5 to 1 mg/kg, ip administered for 30 mins measured for 3 days by novel object recognition memory test; type: functional, organism-based; how it was run: as §1
[12] = system: Mus musculus; experiment: Cognitive enhancing effect in NR1-KD mouse hypoglutamatergic model of schizophrenia assessed as reduction in duration of object exploration during testing at 0.5 to 1 mg/kg, ip administered for 30 mins measured for 3 days relative to wild type mouse; type: functional, organism-based; how it was run: as §1
[13] = system: Mus musculus; experiment: Effect on 120 dB acoustic stimulus-induced pulse-only response in C57BL/6J mouse at 4 mg/kg, ip administered for 10 mins followed by AMPH challenge; type: functional, organism-based; how it was run: as §3
[14] = target: D(2) dopamine receptor (Homo sapiens, UniProt P14416); experiment: Binding affinity to human dopamine D2 receptor by radioligand binding assay
[15] = target: Histamine H2 receptor (Homo sapiens, UniProt P25021); experiment: Binding affinity to histamine H2 receptor (unknown origin) by radioligand binding assay
[16] = target: Sodium-dependent serotonin transporter (Homo sapiens, UniProt P31645); experiment: Binding affinity to human SERT by radioligand binding assay
[17] = target: T1, 5-hydroxytryptamine receptor 1A (Homo sapiens, UniProt P08908); experiment: Binding affinity to human 5HT1A receptor by radioligand binding assay
T1 sequence (P08908 whole entry): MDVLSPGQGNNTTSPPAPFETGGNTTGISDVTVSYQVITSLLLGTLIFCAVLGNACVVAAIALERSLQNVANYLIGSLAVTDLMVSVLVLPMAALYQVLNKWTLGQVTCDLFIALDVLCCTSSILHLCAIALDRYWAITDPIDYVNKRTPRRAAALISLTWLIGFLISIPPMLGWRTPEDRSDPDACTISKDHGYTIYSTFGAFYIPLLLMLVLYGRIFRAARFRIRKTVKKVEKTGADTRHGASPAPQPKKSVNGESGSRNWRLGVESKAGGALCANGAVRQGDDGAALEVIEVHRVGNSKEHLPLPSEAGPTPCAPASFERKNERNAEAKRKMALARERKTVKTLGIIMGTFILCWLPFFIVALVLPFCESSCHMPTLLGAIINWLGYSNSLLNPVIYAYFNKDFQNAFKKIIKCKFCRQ

[18] = target: T2, Muscarinic acetylcholine receptor M5 (Homo sapiens, UniProt P08912); experiment: Binding affinity to human muscarinic acetylcholine M5 receptor by radioligand binding assay
T2 sequence (P08912 whole entry): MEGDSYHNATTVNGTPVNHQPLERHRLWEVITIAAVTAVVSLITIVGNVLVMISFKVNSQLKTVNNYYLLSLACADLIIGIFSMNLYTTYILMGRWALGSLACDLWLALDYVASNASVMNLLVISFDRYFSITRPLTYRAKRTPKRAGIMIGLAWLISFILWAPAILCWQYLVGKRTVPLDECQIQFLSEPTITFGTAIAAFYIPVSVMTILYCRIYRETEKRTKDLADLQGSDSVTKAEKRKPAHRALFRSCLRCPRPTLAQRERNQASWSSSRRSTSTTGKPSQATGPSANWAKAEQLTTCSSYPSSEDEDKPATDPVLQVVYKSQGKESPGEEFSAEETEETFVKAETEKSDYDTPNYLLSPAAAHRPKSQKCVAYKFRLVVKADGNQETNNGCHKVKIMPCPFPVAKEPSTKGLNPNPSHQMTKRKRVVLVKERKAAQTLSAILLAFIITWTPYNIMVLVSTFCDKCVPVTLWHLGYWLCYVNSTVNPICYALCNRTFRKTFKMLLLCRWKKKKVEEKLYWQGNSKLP

[19] = target: T3, Alpha-2A adrenergic receptor (Homo sapiens, UniProt P08913); experiment: Binding affinity to human alpha-2A adrenergic receptor by radioligand binding assay
T3 sequence (P08913 whole entry): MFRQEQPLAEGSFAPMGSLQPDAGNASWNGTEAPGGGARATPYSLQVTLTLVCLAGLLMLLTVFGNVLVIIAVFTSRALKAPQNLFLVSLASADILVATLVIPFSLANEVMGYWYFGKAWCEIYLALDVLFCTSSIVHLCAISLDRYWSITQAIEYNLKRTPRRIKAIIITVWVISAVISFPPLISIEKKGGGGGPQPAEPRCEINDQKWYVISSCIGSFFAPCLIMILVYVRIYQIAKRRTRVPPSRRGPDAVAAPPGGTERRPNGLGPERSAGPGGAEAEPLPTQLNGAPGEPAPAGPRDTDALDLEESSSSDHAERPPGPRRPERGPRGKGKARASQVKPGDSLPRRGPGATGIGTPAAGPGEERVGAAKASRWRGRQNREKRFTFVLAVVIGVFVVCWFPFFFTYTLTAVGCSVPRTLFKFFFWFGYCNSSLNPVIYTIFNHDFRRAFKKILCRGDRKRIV

[20] = target: T4, D(4) dopamine receptor (Homo sapiens, UniProt P21917); experiment: Binding affinity to human dopamine D4 receptor by radioligand binding assay
T4 sequence (P21917 whole entry): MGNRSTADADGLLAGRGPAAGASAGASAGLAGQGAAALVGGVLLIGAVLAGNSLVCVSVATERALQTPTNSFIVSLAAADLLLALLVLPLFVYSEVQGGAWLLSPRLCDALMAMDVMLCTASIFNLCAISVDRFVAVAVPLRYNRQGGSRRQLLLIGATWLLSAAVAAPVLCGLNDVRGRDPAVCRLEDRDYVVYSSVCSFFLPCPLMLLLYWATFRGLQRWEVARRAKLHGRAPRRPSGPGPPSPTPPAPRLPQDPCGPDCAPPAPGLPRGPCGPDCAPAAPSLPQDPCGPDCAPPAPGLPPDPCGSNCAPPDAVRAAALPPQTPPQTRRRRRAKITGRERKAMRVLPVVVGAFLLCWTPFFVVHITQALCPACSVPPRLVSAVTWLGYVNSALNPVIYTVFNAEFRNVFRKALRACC

[21] = system: Mus musculus; experiment: Cataleptic activity in C57BL/6J mouse at 0.01 to 30 mg/kg, ip measured after 60 mins; type: ADME, organism-based; settings: in vivo, 1 h
[22] = target: 5-hydroxytryptamine receptor 7 (Homo sapiens, UniProt P34969); experiment: Binding affinity to human 5HT7 receptor by radioligand binding assay
[23] = target: T5, Alpha-2C adrenergic receptor (Homo sapiens, UniProt P18825); experiment: Binding affinity to human alpha-2C adrenergic receptor by radioligand binding assay
T5 sequence (P18825 whole entry): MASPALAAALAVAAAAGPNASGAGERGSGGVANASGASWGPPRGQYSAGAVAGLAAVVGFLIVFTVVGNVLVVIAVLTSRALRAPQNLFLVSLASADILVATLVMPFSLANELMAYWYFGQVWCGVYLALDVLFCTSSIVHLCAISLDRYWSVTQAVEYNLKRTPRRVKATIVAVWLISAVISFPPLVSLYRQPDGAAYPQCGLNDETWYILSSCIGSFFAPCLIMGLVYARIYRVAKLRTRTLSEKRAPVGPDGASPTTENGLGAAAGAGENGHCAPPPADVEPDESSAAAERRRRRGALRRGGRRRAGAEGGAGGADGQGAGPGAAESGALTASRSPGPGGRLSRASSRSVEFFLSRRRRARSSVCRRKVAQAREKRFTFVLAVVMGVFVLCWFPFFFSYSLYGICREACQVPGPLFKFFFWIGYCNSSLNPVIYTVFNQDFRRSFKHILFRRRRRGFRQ

[24] = Binding affinity to sigma 2 receptor (unknown origin) by radioligand binding assay; design: species or system Homo sapiens
[25] = target: 5-hydroxytryptamine receptor 6 (Homo sapiens, UniProt P50406); experiment: Binding affinity to human 5HT6 receptor by radioligand binding assay
[26] = target: Beta-2 adrenergic receptor (Homo sapiens, UniProt P07550); experiment: Binding affinity to human beta-2 adrenergic receptor by radioligand binding assay
[27] = target: D(3) dopamine receptor (Homo sapiens, UniProt P35462); experiment: Binding affinity to dopamine D3 receptor (unknown origin) by radioligand binding assay
[28] = system: Mus musculus; experiment: Cataleptic activity in ip dosed C57BL/6J mouse measured after 60 mins; type: organism-based; settings: in vivo, 1 h
How it was run: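 Male C57BL/6J mice, n = 8–10/treatment/time-point, front paws placed on a 2.5 mm horizontal bar with rear paws on the bench, tested at baseline and then injected with vehicle, haloperidol (0.01–10 mg/kg) or test agent (0.01–30 mg/kg). Separate groups were scored at 60 min as time until paw removal, with a 60 s cut-off.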

Sequence of 5-hydroxytryptamine receptor 6 (P50406 whole entry): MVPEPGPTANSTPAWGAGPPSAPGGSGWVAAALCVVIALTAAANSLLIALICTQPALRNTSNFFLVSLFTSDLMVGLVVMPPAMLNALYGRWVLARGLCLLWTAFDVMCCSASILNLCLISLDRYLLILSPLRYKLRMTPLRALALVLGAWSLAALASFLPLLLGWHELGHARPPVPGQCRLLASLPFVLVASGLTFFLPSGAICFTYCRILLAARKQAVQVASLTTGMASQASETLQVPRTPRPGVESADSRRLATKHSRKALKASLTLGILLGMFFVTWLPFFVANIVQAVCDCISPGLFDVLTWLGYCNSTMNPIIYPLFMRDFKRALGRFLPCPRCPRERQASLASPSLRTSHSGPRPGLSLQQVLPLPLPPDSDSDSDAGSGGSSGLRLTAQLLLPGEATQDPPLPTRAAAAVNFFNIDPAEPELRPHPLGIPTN
Sequence of 5-hydroxytryptamine receptor 7 (P34969 whole entry): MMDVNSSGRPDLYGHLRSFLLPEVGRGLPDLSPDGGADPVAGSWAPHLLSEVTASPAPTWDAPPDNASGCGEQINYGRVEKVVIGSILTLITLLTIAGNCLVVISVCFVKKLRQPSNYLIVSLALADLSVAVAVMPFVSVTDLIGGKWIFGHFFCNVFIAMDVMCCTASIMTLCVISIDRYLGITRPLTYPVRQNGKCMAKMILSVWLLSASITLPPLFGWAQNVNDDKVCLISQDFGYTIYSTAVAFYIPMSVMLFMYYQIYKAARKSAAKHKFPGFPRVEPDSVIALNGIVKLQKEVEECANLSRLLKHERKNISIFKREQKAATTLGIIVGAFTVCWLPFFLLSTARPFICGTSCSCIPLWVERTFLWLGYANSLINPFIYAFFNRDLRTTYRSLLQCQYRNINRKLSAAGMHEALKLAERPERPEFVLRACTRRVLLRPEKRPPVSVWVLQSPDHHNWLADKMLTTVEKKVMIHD
Sequence of D(3) dopamine receptor (P35462 whole entry): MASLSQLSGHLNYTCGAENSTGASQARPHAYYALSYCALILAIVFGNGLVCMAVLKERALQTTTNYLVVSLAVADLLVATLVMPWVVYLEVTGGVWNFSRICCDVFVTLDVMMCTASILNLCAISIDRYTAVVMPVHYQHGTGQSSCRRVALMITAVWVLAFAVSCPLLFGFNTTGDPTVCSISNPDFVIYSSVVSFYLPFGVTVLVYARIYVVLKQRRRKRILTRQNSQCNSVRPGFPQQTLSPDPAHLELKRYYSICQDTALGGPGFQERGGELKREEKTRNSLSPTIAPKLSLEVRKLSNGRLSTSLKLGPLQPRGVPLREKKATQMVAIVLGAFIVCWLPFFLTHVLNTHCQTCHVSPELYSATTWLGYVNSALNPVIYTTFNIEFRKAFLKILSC
Sequence of 5-hydroxytryptamine receptor 2B (P41595 whole entry): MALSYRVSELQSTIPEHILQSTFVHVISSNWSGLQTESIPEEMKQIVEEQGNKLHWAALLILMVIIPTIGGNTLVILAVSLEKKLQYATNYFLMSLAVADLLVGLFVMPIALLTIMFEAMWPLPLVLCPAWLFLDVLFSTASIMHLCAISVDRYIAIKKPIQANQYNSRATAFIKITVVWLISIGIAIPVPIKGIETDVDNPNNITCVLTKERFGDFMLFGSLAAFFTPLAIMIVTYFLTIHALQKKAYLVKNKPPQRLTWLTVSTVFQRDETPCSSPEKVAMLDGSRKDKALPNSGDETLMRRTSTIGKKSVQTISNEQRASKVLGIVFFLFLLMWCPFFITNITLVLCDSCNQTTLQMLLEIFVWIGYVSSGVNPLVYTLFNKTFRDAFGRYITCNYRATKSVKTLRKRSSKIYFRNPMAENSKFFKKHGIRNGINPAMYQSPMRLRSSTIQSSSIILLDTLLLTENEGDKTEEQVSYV
Sequence of Beta-2 adrenergic receptor (P07550 whole entry): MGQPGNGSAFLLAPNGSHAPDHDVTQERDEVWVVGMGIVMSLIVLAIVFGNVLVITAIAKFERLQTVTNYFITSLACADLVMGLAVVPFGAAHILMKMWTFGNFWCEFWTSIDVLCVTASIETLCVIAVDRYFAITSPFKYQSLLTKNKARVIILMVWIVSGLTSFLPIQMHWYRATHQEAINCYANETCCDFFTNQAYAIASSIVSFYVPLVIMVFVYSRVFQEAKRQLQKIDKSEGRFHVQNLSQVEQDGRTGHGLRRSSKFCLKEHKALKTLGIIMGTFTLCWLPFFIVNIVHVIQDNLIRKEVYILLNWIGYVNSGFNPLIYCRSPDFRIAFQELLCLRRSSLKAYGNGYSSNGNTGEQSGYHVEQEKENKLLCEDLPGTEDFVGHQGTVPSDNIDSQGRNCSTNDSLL
Sequence of D(2) dopamine receptor (P14416 whole entry): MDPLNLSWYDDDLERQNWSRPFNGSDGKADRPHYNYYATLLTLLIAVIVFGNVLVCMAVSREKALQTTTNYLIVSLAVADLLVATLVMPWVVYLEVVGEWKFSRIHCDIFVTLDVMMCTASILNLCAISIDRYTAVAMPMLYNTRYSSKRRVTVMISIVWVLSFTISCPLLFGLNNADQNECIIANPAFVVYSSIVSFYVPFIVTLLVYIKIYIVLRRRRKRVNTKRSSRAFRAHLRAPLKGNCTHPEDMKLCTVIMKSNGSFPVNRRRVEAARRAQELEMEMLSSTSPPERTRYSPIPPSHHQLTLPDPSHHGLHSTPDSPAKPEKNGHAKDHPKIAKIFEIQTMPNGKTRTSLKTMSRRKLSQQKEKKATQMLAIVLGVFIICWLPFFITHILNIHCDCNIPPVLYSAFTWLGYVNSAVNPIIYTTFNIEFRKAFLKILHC
Sequence of Sodium-dependent serotonin transporter (P31645 whole entry): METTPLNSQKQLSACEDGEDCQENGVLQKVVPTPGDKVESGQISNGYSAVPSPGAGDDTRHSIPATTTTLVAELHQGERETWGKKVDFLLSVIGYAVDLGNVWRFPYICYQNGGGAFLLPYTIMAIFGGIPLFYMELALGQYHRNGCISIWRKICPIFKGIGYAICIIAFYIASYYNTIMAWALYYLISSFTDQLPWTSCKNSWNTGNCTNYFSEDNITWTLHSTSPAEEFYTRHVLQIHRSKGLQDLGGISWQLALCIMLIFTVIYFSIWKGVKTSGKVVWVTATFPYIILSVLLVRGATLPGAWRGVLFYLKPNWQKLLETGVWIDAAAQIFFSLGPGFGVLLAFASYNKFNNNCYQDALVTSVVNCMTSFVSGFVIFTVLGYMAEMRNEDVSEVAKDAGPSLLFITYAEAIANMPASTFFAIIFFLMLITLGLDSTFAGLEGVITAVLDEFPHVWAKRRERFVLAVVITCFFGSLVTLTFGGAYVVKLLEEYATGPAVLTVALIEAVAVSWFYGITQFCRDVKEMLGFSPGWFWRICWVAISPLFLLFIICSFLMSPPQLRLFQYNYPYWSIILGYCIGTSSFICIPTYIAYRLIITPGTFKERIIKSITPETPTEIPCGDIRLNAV
Sequence of Histamine H2 receptor (P25021 whole entry): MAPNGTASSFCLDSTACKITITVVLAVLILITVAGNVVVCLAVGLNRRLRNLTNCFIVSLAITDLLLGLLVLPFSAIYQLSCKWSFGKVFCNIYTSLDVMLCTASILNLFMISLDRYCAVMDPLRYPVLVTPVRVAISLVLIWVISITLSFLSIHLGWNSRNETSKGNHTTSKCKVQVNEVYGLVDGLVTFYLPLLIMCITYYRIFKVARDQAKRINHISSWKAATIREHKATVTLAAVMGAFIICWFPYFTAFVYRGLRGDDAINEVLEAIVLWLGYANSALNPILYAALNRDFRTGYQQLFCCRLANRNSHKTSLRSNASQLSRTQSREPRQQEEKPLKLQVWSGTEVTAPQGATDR

With `C=CCOc1cc(F)c(F)cc1C1CC1CN` (single isomer, unassigned; (-)) the Emax [1] was under 15%.
With `C=CCOc1cc(F)c(F)cc1C1CC1CN` (single isomer, unassigned; (+)) the Activity [2] was “Active”, the Activity [3] was “inactive” and the Activity [4] was “Active”. For the same molecule, the Activity [5] was “Dose-dependent effect”, the Activity [6] was “Active” and the Activity [7] was “Active”. The Activity [8] was “Active”, the Activity [9] was “inactive” and the Activity [10] was “inactive”. The Activity [11] was “Active”, the Activity [12] was “Active” and the Activity [13] was “inactive”.
`C=CCOc1cc(F)c(F)cc1C1CC1CN.Cl` (single isomer, unassigned; (+)) showed a Ki [14] of 4900 nM, a Ki [15] of 3390 nM and a Ki [16] of 1260 nM. The Ki ([17]; read-out: Ki) was 750 nM, the Ki ([17]; read-out: pKi (converted)) was 933 nM and the Ki [18] was 2840 nM. The Ki ([19]; read-out: Ki) was 661 nM, the Ki ([19]; read-out: pKi (converted)) was 166 nM and the Ki [20] was 1680 nM. The Activity [21] was “Non-toxic”, the Ki ([22]; read-out: Ki) was 1270 nM and the Ki ([22]; read-out: pKi (converted)) was 1020 nM. It also gave a Ki [23] of 278 nM, a Ki [24] of 2110 nM and a pKi [24] of 5.68. It also gave a Ki ([25]; read-out: Ki) of 111 nM, a Ki ([25]; read-out: pKi (converted)) of 115 nM and a Ki [26] of 807 nM. For the same molecule, the Ki ([27]; read-out: Ki) was 201 nM and the Ki ([27]; read-out: pKi (converted)) was 195 nM.
In the case of `O=C(CCCN1CCC(O)(c2ccc(Cl)cc2)CC1)c1ccc(F)cc1` [HALOPERIDOL], the Activity [28] is reported as “Dose-dependent effect”.
